Laboratory results: PMC3669666 (Biochemistry, 2013)
Where “and” joins values, the source holds several entries; their conditions need not be identical. Identical values can stand only once. Like-named read-outs stand apart in the source and are kept apart here.

Experiments:
[1] = biological target: X. laevis AHR1β (Xenopus laevis, UniProt Q4QY30); assay: Transactivation; type: cell-based
In short: (§1)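 Same COS-7 co-transfection: AHR construct, X. laevis ARNT1, pGudLuc6.1 firefly reporter and pRL-TK control, total DNA 300 ng, triplicate wells. Graded FICZ (0.5% DMSO vehicle) was added 5 hours post-transfection. Cells were lysed 3 hours after dosing for dual luciferase. Firefly/Renilla ratio, minus vehicle, was normalized to each AHR's maximum. EC50 came from non-linear regression with background 0 and maximum 1; 3-4 replicates.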

[2] = biological target: T1, frog AHR1β N325S mutant (Xenopus laevis, UniProt Q4QY30, N325S); assay: Transactivation; type: cell-based
[3] = biological target: frog AHR1β A354S mutant (Xenopus laevis, UniProt Q4QY30, A354S); assay: Transactivation; type: cell-based
In short: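 COS-7 cells (DMEM, 10% FBS, 37°, 5% CO2) were seeded at 30,000/well. After 24 h, triplicate wells were co-transfected with 50 ng AHR plasmid, 50 ng X. laevis ARNT1, 20 ng pGudLuc6.1 (mouse CYP1A1 enhancer, four XREs) and 3 ng pRL-TK, totalling 300 ng. Five hours later, cells received 0.5% DMSO or graded FICZ. Firefly/Renilla luciferase was read at 3 h, vehicle-subtracted and normalized to maximum. EC50 came from nonlinear regression (bottom 0, top 1). n=3-4.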

[4] = biological target: frog AHR1β A370S mutant (Xenopus laevis, UniProt Q4QY30, A370S); assay: Transactivation; type: cell-based
[5] = biological target: chimeric frog AHR1β containing the mouse LBD (Xenopus laevis, UniProt P30561+Q4QY30); assay: Transactivation; type: cell-based
In short: as §1

[6] = biological target: T2, frog AHR1β A354S/N325S mutant (Xenopus laevis, UniProt Q4QY30, A354S/N325S); assay: Transactivation; type: cell-based
[7] = biological target: mouse AHR^b-1 (Mus musculus, UniProt P30561); assay: Transactivation; type: cell-based
[8] = biological target: frog AHR1β T256A mutant (Xenopus laevis, UniProt Q4QY30, T256A); assay: Transactivation; type: cell-based
In short: (§2)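 COS-7 cells in DMEM with 10% FBS (37°, 5% CO₂), 30,000/well, transfected 24 hours later in triplicate wells. Each well received 50 ng AHR construct, 50 ng X. laevis ARNT1, 20 ng pGudLuc6.1 (CYP1A1 enhancer, four XREs) and 3 ng pRL-TK, with empty vector to 300 ng. After 5 hours, graded TCDD was added (0.5% DMSO), and cells were lysed 18 hours later. EC50 came from regression of fractional firefly/Renilla response (vehicle-subtracted, max=1); n=3-4.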

[9] = biological target: frog AHR1β S263P mutant (Xenopus laevis, UniProt Q4QY30, S263P); assay: Transactivation; type: cell-based
In short: as §2

[10] = biological target: frog AHR1β T256A/S263P mutant (Xenopus laevis, UniProt Q4QY30, S263P/T256A); assay: Transactivation; type: cell-based
In short: as §2

[11] = biological target: frog AHR1β S371T mutant (Xenopus laevis, UniProt Q4QY30, S371T); assay: Transactivation; type: cell-based
In short: as §2

[12] = biological target: frog AHR1β S294Q mutant (Xenopus laevis, UniProt Q4QY30, S294Q); assay: Transactivation; type: cell-based
In short: as §2

[13] = biological target: frog AHR1β KHSR mutant (R345K, D346H, T347S, G348R) (Xenopus laevis, UniProt Q4QY30, D346H/G348R/R345K/T347S); assay: Transactivation; type: cell-based
[14] = system: frog AHR1β; assay: Velocity sedimentation analysis of [3H]TCDD binding; parameters: species or system Xenopus laevis; conditions: 2 nM [3H]TCDD, 18 hr at 4° C, sucrose gradients
In short: (§3)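 They were incubated 18 hr at 4 °C with 2 nM [3H]TCDD, then run on sucrose gradients in a vertical rotor. Peak-fraction dpm minus unprogrammed-lysate dpm gave specific binding, expressed relative to wild-type AHR1β. AHR input was checked by western blot. Three replicates.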

[15] = system: chimeric AHR (frog AHR1β with mouse LBD); assay: as above; parameters: species or system Xenopus laevis / mouse; conditions: 2 nM [3H]TCDD, 18 hr at 4° C, sucrose gradients
In short: as §3

[16] = biological target: T2, frog AHR1β A354S/N325S mutant; assay: as above; conditions: 2 nM [3H]TCDD, 18 hr at 4° C, sucrose gradients
In short: as §3

[17] = biological target: T1, frog AHR1β N325S mutant; assay: Velocity sedimentation analysis of [3H]TCDD binding; conditions: 2 nM [3H]TCDD, 18 hr at 4° C, sucrose gradients
[18] = system: AHR1α; conditions: AHR1α vs mouse AHR; cited from earlier work
[19] = system: AHR1β; conditions: AHR1β vs mouse AHR; cited from earlier work
[20] = system: AHR from the common tern; conditions: common tern AHR vs chicken AHR; cited from earlier work
[21] = system: mouse AHR S359A; conditions: S359A in mouse AHR vs wild type; cited from earlier work

With `O=Cc1c2[nH]c3ccccc3c2cc2[nH]c3ccccc3c12` [FICZ, 6-formylindolo[3,2b]carbazole] the EC50 ([1]; read-out: EC50 for reporter gene induction, FICZ, (3 hr), COS-7 cells, AHR1β) was 0.08 nM, the “fold increase in FICZ responsiveness” value ([2]; N325S vs AHR1β, 3 hr) was “about 2 fold” and the EC50 ([2]; read-out: EC50 for reporter gene induction, FICZ, (3 hr), COS-7 cells, N325S) was 0.07 nM. For the same molecule, the “FICZ responsiveness (in words)” value ([3]; A354S, 3 hr) was “restored responsiveness to a level comparable to the chimera”, the EC50 ([3]; read-out: EC50 for reporter gene induction, FICZ, (3 hr), COS-7 cells, A354S) was 0.04 nM and the “fold increase in FICZ responsiveness” value ([4]; A370S vs AHR1β, 3 hr) was “about 2 fold”. The EC50 ([4]; read-out: EC50 for reporter gene induction, FICZ, (3 hr), COS-7 cells, A370S) was 0.04 nM, the “fold more responsive to FICZ than AHR1β” value ([5]; chimera vs AHR1β, 3 hr) was 2.7 fold and the EC50 ([5]; read-out: EC50 for reporter gene induction, FICZ, (3 hr), COS-7 cells, chimera) was 0.03 ± 0.01 nM.

For `Clc1cc2c(cc1Cl)Oc1cc(Cl)c(Cl)cc1O2` [TCDD, 2,3,7,8-tetrachlorodibenzo-p-dioxin], the EC50 [1] was 18.6 ± 4.7 nM, the EC50 [2] was 5.7 ± 1.6 nM and the “fold greater TCDD responsiveness (EC50 decline) relative to AHR1β” value ([2]; N325S vs wild type AHR1β) was 3 fold and 3.2 fold. The EC50 [3] was 1.2 ± 0.4 nM, the EC50 [4] was 1 ± 0.4 nM and the “fold greater TCDD responsiveness relative to AHR1β” value ([4]; A370S vs wild type AHR1β) was 18.6 fold. For the same molecule, the EC50 ([6]; EC50 for reporter gene induction, TCDD, (24 hr), COS-7 cells, A354S/N325S) was 0.8 nM and 0.82 nM, the “fold greater TCDD responsiveness relative to AHR1β” value ([6]; N325S/A354S vs wild type AHR1β) was ~23 fold and the EC50 [7] was 0.5 ± 0.16 nM. For the same molecule, the EC50 [8] was 23.1 nM, the EC50 [9] was 23.7 ± 8.8 nM and the EC50 [10] was 20.6 ± 8 nM. It also gave an EC50 [11] of 13.5 ± 3.3 nM, an EC50 [12] of 25.9 ± 1.1 nM and an EC50 [13] of 23 nM. For the same molecule, the “TCDD binding (in words)” value [14] was “barely detectable”, the “TCDD binding (in words)” value [15] was “greatest TCDD binding” and the “TCDD binding (in words)” value [16] was “approaching that of the chimera”. For the same molecule, the “TCDD binding (in words)” value [17] was “greater TCDD binding than either A354S or A370S”, the “fold lower TCDD affinity than mouse AHR” value [18] was “more than 25 fold” and the “fold lower TCDD affinity than mouse AHR” value [19] was “more than 25 fold”. The “fold lower TCDD affinity than AHR from chicken” value [20] was 7 fold and the “reduction of TCDD binding” value [21] was 40%.
